Experimental data published in the EternaBench riboswitch data.

System: MS2 coat protein
Assay: apparent Kd, MS2 coat protein; higher = weaker binding; RNA-MaP array; FMN 200 µM where present
Procedure, shortened: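 The apparent Kd is the median of filtered binding-curve fits, one per cluster, to green signal normalised to red-channel RNA signal and control-cluster median Fmax. The clusters were on Illumina sequencing chips, and stalled E. coli RNA polymerase had transcribed the designs on them. Titration used SNAP-549-labelled MS2 coat protein from 0.7 or 1.5 nM, doubling to 3 µM, without and then with constant ligand, in 100 mM Tris-HCl pH 7.5, 80 mM KCl, 4 mM MgCl2, BSA, DTT, yeast tRNA and Tween-20.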

[1] = designed as: OFF switch for flavin mononucleotide, no ligand
[2] = ligand present: flavin mononucleotide, designed as: OFF switch for flavin mononucleotide
[3] = designed as: ON switch for flavin mononucleotide, no ligand
[4] = ligand present: flavin mononucleotide, designed as: ON switch for flavin mononucleotide

## GUCGUGUUAGGAUAUGGCAACGGCGGCGAAAGUUGUUGUUGUUAGAAGGAACAUGAGGAUCACCCAUGUAUGAC
[1]
  apparent Kd: 37.7 nM
[2]
  apparent Kd: 113 nM

## GUCUCACAUGAGGAUCACCCAUGUGAGGAUAUGGAUUCGCUGGCCGUAGCCAGUGGAUCCAGAAGGCGCGUGAU
[1]
  apparent Kd: 59.1 nM
[2]
  apparent Kd: 58.8 nM

## GUCUUAUUACAGAAGGUGUUUUACAUGAGGAUCACCCAUGUUUUAAUGUUUAAAUUUGAUAUUUACAAGGAUAUGUACUAAUCU
[3]
  apparent Kd: 27.7 nM
[4]
  apparent Kd: 19.4 nM

## GUGAAACAUGAGGAUCACCCAUGUGAGGAUAUGUUUUAGUACUGCAGACAGUACAUCUAUAGAAGGCACAAUGG
[1]
  apparent Kd: 38.9 nM
[2]
  apparent Kd: 70.7 nM

## GUGACGAAUGUAGGAUAUGCUGAGGAAUACUCAGCAGAAGGACAUGAGGAUCACCCAUGUCAUCCUAAUAAUAAAUAACGUCAC
[1]
  apparent Kd: 12.3 nM
[2]
  apparent Kd: 17.4 nM

## GUGAUGAUCGAGAAGGCCACUACAUGAGGAUCACCCAUGUCGUGGUGUAUUGGAGGAUAUCGAUCGACGUCUUAUGAGGACAUA
[1]
  apparent Kd: 4.82 nM
[2]
  apparent Kd: 5.95 nM

## GUGCAAACAUGAGGAUAUGUAUUAAAUAAUAAUACAGAAGGCAUGUCAAAUGACAUGAGGAUCACCCAUGUUGGCAAAAUGCGC
[3]
  apparent Kd: 144 nM
[4]
  apparent Kd: 29.7 nM

## GUGCACACUCGAGGAUAUCGGAGAGUUCUCCUUCGAGAAGGCGAUUCGUGCCGUGUUAUUCUGGACAUGAGGAUCACCCAUGUG
[3]
  apparent Kd: 84.2 nM
[4]
  apparent Kd: 32.4 nM

## GUGCACAUUCGAGGAUAUCGGAGAGAGAUCCUUCGAGAAGGCGAUUCAUGAUGUAUUAUCCUGGACAUGAGGAUCACCCAUGUG
[3]
  apparent Kd: 579 nM
[4]
  apparent Kd: 288 nM

## GUGCACAUUCGAGGAUAUCGGAGAGGGAUCCUUCGAGAAGGCGAUUCAUGCUGUGUUAUUCUGGACAUGAGGAUCACCCAUGUG
[3]
  apparent Kd: 265 nM
[4]
  apparent Kd: 125 nM

## GUGCCUUGGGAGAAGGCCGAUAGCAAAGCUAUCGGAGGAUAUCCAUACCGGAAACGGACAUGAGGAUCACCCAUGUGGCACAAA
[3]
  apparent Kd: 16.3 nM
[4]
  apparent Kd: 7.6 nM

## GUGCGACAUGAGGAUCACCCAUGUGAGGAUAUCCCGGGCCGGGCUUUUGCCCGGCCCGGGAGAAGGCGCGUCGU
[1]
  apparent Kd: 68.4 nM
[2]
  apparent Kd: 70.7 nM

## GUGCGAGCCACAGGAUAUCUACAGAUUUAUUGUAGAGAAGGGUGACCUCGUGCACCACAUGAGGAUCACCCAUGUAACUAGGCG
[3]
  apparent Kd: 30 nM
[4]
  apparent Kd: 48.2 nM

## GUGCGGUAGGAGAAGGACGGAGGCUUCUUUUCAUACAUGAGGAUCACCCAUGUAGGAUAUCCUACCUCACGCGGCCUACUACAG
[1]
  apparent Kd: 8.74 nM
[2]
  apparent Kd: 7.7 nM

## GUGCUACAGCUGCGCACGAGACAUGAGGAUCACCCAUGUGACAGAAGGGACUUGUUAAAGGUAGGUCAGGAUAUGUCUUAAAAG
[3]
  apparent Kd: 148 nM
[4]
  apparent Kd: 44.2 nM

## GUGCUUGUCGGAGGAUAUGGUUACAUGAGGAUCACCCAUGUUAUGCUUGGUUACUUGUUUAGUUUCCAGAAGGUCGAUUAGUUG
[1]
  apparent Kd: 61 nM
[2]
  apparent Kd: 145 nM

## GUGGAGUAAGGAUAUACAUGAGGAUCACCCAUGUGAGGGUAUGUGAUGGGAGUAGGUUGUAGAAGGUACGAGGA
[1]
  apparent Kd: 287 nM
[2]
  apparent Kd: 131 nM

## GUGGAGUACGUAGGAUAUGUAGGAUAUUCCUACAUGAGGAUCACCCAUGUAAGCAUGGAAGAAGGACAGAAGGACGUGCUCCAG
[3]
  apparent Kd: 231 nM
[4]
  apparent Kd: 12.1 nM

## GUGGCACAUGAGGAUCACCCAUGUAGGUAGAACAUAGGAUAUCACCAACAAAAUACCUGGUGAGAAGGAUGAUGCC
[3]
  apparent Kd: 166 nM
[4]
  apparent Kd: 59.8 nM

## GUGGCACAUGAGGAUCACCCAUGUCAGGAUAUCGUGUGUUUUUUUUCGGCCGCGCGCGCGAGAAGGGACGUCUU
[1]
  apparent Kd: 149 nM
[2]
  apparent Kd: 120 nM

## GUGGCAUACUGAGGAUAUUCAUAUAAUAAAUAAACAUGAGGAUCACCCAUGUGGCGAAAGCCUUGGGAGAAGGCAGAAUGCUAC
[3]
  apparent Kd: 521 nM
[4]
  apparent Kd: 46.7 nM

## GUGGCUCCCACAGGAUAUCCACAUGAGGAUCACCCAUGUCUAAUUAACAAAGGAGAAGGGUGGGACAAUUCUGGUGACUGAGAA
[3]
  apparent Kd: 30.1 nM
[4]
  apparent Kd: 4.89 nM

## GUGGGUCGGGAGGAUAUUCGGGCUCAUGGGCUUGGAGAAGGCUCGACAUGAGGAUCACCCAUGUAAGUGUUCUU
[1]
  apparent Kd: 50 nM
[2]
  apparent Kd: 621 nM

## GUGGGUGAUGGAGGAUAUGACGACGGGUUUUACAUGAGGAUCACCCAUGUGGCGUUCCGCAAAAGUCAGAAGGCCAGGUAUACU
[3]
  apparent Kd: 332 nM
[4]
  apparent Kd: 40.6 nM

## GUGGUACAUGAGGAUCACCCAUGUAAGGAUAUAGUCGUCUGGUGGUCUCGGGUGGUGGCUAGAAGGUGCGUGCG
[1]
  apparent Kd: 189 nM
[2]
  apparent Kd: 177 nM

## GUGGUACAUGAGGAUCACCCAUGUUAGGAUAUCGCGUGAGGUUUUACUUCCACACACACGAGAAGGGACGUCUU
[1]
  apparent Kd: 44.3 nM
[2]
  apparent Kd: 36.2 nM

## GUGGUCAGACAUGAGGAUCACCCAUGUGGAAUAAAUAACACACAGGAUAUGUAAUAUAGGAUAUAACAGAAGGGUGGAUUGGUG
[3]
  apparent Kd: 318 nM
[4]
  apparent Kd: 168 nM

## GUGGUCAGACAUGAGGAUCACCCAUGUGGAAUAAAUAACAGACAGGAUAUCUAAUAUAGGAUAUAGGAGAAGGGUCGAUUGGUG
[3]
  apparent Kd: 89 nM
[4]
  apparent Kd: 85.3 nM

## GUGGUCAGACAUGAGGAUCACCCAUGUGGAAUAAAUAACAGACAGGAUAUGUAAUAUAGGAUAUAACAGAAGGGUCGAUUGGUG
[3]
  apparent Kd: 89 nM
[4]
  apparent Kd: 77.9 nM

## GUGGUCAGACAUGAGGAUCACCCAUGUGGAAUAAAUAAGGAAUAGGAUAUCGAAUAUAGGAUAUACGAGAAGGGUUGGUUGGUG
[3]
  apparent Kd: 121 nM
[4]
  apparent Kd: 131 nM

## GUGGUCAGACAUGAGGAUCACCCAUGUGGAAUAAAUAAGGAGAAGGAUAUGGAAUAUAGGAUAUACCAGAAGGUCUGGUUGGUG
[3]
  apparent Kd: 79 nM
[4]
  apparent Kd: 90.7 nM

## GUGGUCUCCGCAGGAUAUGGCUCGGGCACGACACCAGAAGGGCGGACAUGAGGAUCACCCAUGUUCGCGGGUGGGUCCUAAGGA
[1]
  apparent Kd: 6.39 nM
[2]
  apparent Kd: 7.49 nM

## GUGGUGCAUAUACGUGGAUGUACAUGAGGAUCACCCAUGUAAGAGGAUAUGCGGAUACUAGCUCAGCAGAAGGCUUACAACUGA
[1]
  apparent Kd: 11.3 nM
[2]
  apparent Kd: 41 nM

## GUGGUGCGUAUACGUGGAUGUACAUGAGGAUCACCCAUGUAAGAGGAUAUGCGGAUACUAGCUCAGCAGAAGGCUUACAAAUGA
[1]
  apparent Kd: 23.1 nM
[2]
  apparent Kd: 92.1 nM

## GUGGUUGUCGUAGGAUAUGUAGGAUAUUCCUACAUGAGGAUCACCCAUGUUCGCAUGGAAGAAGGACAGAAGGACGAUGACCAA
[3]
  apparent Kd: 1160 nM
[4]
  apparent Kd: 9.11 nM

## GUGGUUGUCGUAGGAUAUGUAGGAUAUUCCUACAUGAGGAUCACCCAUGUUCGCAUGGAAGAAGGACAGAAGGACGAUGACCAG
[3]
  apparent Kd: 801 nM
[4]
  apparent Kd: 22.7 nM

## GUGUACAGAGGAUAUACAUAAGCAUGGAAACAUGCAUCUUCACAUGAGGAUCACCCAUGUAGAAGGCUGUACAC
[1]
  apparent Kd: 18.1 nM
[2]
  apparent Kd: 75.6 nM

## GUGUACAUUCGAGGAUAUCGGAGAGAGAUCAUUCGAGAAGGCGAUUCAUGAUGUAUUAUCCUGGACAUGAGGAUCACCCAUGUG
[3]
  apparent Kd: 109 nM
[4]
  apparent Kd: 74.6 nM

## GUGUACGCAGGAUAUACAUGAGGAUCACCCAUGUGAAUAAGAUAGAAUAAGAUAAAGUGUAGAAGGGCGAGUGU
[1]
  apparent Kd: 35.2 nM
[2]
  apparent Kd: 34.9 nM

## GUGUACGGAGGAUAUAUGUGGGCAGGCUGACCUGCAGCUUCACAUGAGGAUCACCCAUGUAGAAGGCUGUGCAC
[1]
  apparent Kd: 22.2 nM
[2]
  apparent Kd: 92.9 nM

## GUGUAGAGAGGAUAUACAUGAGGAUCACCCAUGUGAAUAAGAUAGAAUAAGAUAAAGUGUAGAAGGCUUAGUGU
[1]
  apparent Kd: 33.5 nM
[2]
  apparent Kd: 25.9 nM

## GUGUAGAUAGGAUAUGCAAGAGUCUAGCGAAGCUAGAUUCUACAUGAGGAUCACCCAUGUAGAAGGGUCUACAC
[1]
  apparent Kd: 18.3 nM
[2]
  apparent Kd: 16.1 nM

## GUGUAGAUAGGAUAUGCAUGAGUCUAGCGAAGCUAGGCUCUACAUGAGGAUCACCCAUGUAGAAGGGUCUACAC
[1]
  apparent Kd: 20.6 nM
[2]
  apparent Kd: 17.2 nM

## GUGUAGAUAUCAGGAUAUCCAUUUCCUACAUGAGGAUCACCCAUGUAGAUGAUCACCCAUGUAAAGGAGAAGGGAUAUCUAUAC
[3]
  apparent Kd: 206 nM
[4]
  apparent Kd: 173 nM

## GUGUAGUCAGGAUAUACAUAGGAAGAGAAGAGAAGAGAAGCACAUGAGGAUCACCCAUGUAGAAGGGACAGUGU
[1]
  apparent Kd: 70.9 nM
[2]
  apparent Kd: 82.9 nM

## GUGUAGUCAGGAUAUACAUGAGGAUCACCCAUGUGAAUAAGAUAGAAUAAGAUAAAGUGUAGAAGGGAUAGUGU
[1]
  apparent Kd: 29.6 nM
[2]
  apparent Kd: 25.7 nM

## GUGUCGUCAGGAUAUCCUACAUAACUAUCGUUGUUACCAUUGGAGAAGGGACAUGAGGAUCACCCAUGUUUUCC
[1]
  apparent Kd: 19.3 nM
[2]
  apparent Kd: 19.7 nM

## GUGUGCAGAGGAUAUACAGAGGAAAAGAAGAAAGAAGAGGGACAUGAGGAUCACCCAUGUAGAAGGCUGAGUGU
[1]
  apparent Kd: 33.9 nM
[2]
  apparent Kd: 35.2 nM

## GUGUGCUGAGGAUAUACAGAGGAAGAUAAUACAAUAUAAGUACAUGAGGAUCACCCAUGUAGAAGGCAGAGUGU
[1]
  apparent Kd: 28.2 nM
[2]
  apparent Kd: 26.4 nM

## GUUAAGAACUAAGGAUAUUGAAUACAUAUGUUUAACAUGAGGAUCACCCAUGUGGGUUGCGGUAUCGAGAAGGUAGAAUAAUAG
[3]
  apparent Kd: 115 nM
[4]
  apparent Kd: 113 nM

## GUUACAUGAGGAUCACCCAUGUAUGUGUGGGAGUAAGUGUCUUAGGAUAUCUAUGAUUUAAUUGAAGAGAAGGAAGAUUGUUGU
[3]
  apparent Kd: 116 nM
[4]
  apparent Kd: 122 nM

## GUUAUAACAGUCAGGAUAUUUAAGCUUAUCGAGCUAGAGAAGGGACAUGAGGAUCACCCAUGUAGCCUCGUUAG
[1]
  apparent Kd: 16 nM
[2]
  apparent Kd: 17.1 nM

## GUUCUUCCUGUAAGGAUAUCCAUGUAUCAGUUUAUGGAGAAGGUACAUGAGGAUCACCCAUGUCACCCGCGUUA
[1]
  apparent Kd: 20.1 nM
[2]
  apparent Kd: 46.1 nM

## GUUCUUCCUGUGAGGAUAUCCAUGUGUCGGUGUGUGGAGAAGGUACAUGAGGAUCACCCAUGUCACCCGCGUUU
[1]
  apparent Kd: 20.8 nM
[2]
  apparent Kd: 22.2 nM

## GUUCUUCCUGUGAGGAUAUCCAUGUGUCGGUUUGUGGAGAAGGUACAUGAGGAUCACCCAUGUCACCCGCGUUU
[1]
  apparent Kd: 14.8 nM
[2]
  apparent Kd: 16.3 nM

## GUUGCGUUUGUGAGGAUAUGCUGUUCCUUGGUUCGGCAGAAGGCACAUGAGGAUCACCCAUGUGGUGUCGUUCC
[1]
  apparent Kd: 15.5 nM
[2]
  apparent Kd: 28.7 nM
